# From ChEMBL document CHEMBL1177640 (Bioorg Med Chem, 2010)
# pIC50: −log10 of the molar value. Active and inactive are the calls of the source. The rule behind the calls is not given here.
# Experiments:
# [1] = target: T1, Zinc finger protein GLI1 (Homo sapiens) (UniProt P08151); assay: Inhibition of human Gli1 expressed in mouse C3H10T1/2 cells assessed as inhibition of transcriptional activity at 10 to 20 uM after 24 hrs by luciferase reporter gene assay; type: cell-based; conditions: C3H 10T1/2
# T1 sequence (whole entry): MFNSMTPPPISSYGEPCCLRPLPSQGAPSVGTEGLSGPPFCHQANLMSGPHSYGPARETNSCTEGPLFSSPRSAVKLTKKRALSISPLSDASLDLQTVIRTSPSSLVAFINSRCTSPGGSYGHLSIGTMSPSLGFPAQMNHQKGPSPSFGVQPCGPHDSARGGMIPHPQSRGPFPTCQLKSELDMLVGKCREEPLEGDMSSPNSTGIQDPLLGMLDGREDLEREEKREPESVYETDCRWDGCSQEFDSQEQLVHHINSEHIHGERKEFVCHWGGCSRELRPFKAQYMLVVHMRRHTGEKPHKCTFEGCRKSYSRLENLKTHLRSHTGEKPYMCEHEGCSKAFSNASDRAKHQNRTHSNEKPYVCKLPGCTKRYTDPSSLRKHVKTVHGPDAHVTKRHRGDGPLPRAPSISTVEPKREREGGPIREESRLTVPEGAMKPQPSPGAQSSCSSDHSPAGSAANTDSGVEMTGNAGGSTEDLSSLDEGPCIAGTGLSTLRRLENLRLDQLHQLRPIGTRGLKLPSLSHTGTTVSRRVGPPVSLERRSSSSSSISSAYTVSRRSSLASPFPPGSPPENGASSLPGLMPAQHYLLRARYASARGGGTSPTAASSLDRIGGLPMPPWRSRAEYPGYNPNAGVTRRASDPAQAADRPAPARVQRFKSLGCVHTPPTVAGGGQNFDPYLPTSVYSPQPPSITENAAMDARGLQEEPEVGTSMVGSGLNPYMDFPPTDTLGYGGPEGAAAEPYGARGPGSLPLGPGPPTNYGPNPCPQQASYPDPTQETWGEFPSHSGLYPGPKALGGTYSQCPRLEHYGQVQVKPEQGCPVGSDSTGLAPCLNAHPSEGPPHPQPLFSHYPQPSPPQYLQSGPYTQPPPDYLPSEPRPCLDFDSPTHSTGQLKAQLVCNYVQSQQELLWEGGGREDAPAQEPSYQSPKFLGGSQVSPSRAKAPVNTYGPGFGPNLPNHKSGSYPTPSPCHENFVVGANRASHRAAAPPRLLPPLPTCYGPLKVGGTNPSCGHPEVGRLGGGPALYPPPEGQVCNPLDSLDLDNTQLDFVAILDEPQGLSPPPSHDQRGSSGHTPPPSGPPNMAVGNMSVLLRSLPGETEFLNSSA
# How it was run: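 C3H10T1/2 cells transiently transfected overnight with GliLuc-BS, pRL-TK Renilla control and human Gli1 (or mouse Gli2 for Gli2 lines), 250 ng/mL each for the Gli plasmids. Cells replated in 96-well plates, then exposed to compound in BME/10% FBS for 24 h at 37 °C. Firefly/Renilla dual-luciferase ratio normalized to DMSO, triplicates. Dose–response IC50 from curve fitting.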
# SJRH30 [2] = assay: Cytotoxicity against human Rh30 cells at 5 to 20 uM after 72 hrs by Alamar blue assay; type: functional, cell-based
# How it was run: (§1)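 Cells seeded 24 h ahead in 384-well plates at 1.0×10^3 (BJ) or 1.6×10^3 (Rh30) per well. Compound diluted from DMSO stock into medium and added in triplicate, then incubated 68 h at 37 °C. Alamar Blue added for a further 4 h, with fluorescence read at ex 510/em 590 nm. Viability normalized to DMSO (100%) and no-cell (0%) wells.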
# BJ = assay: Cytotoxicity against human BJ cells at 5 to 20 uM after 72 hrs by Alamar blue assay; type: cell-based; how it was run: as §1
# [3] = Permeability in buffer of pH 7.4 by PAMPA; type: ADME; conditions: for Papp: read-out: permeability
# How it was run: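 Double-Sink PAMPA: DMSO stock diluted 200-fold into system solution buffer pH 7.4 in the donor plate, with acceptor sink buffer pH 7.4. Incubated 0.5 h at room temperature with stirring. Donor and acceptor concentrations measured by UV (230–500 nm), triplicates.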
# Caco-2 [4] = assay: Apparent permeability from apical to basolateral side of human Caco-2 cells at pH 7.4; type: ADME, cell-based; conditions: caco-2, pH 7.4
# How it was run: (§2)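 Caco-2 cells grown 7 days on Transwell inserts in MEM with 10% FBS. Monolayers washed with HBSS/HEPES (10 mM, pH 7.4), then compound at 50 µM added to the apical or basolateral side and incubated 2 h at 37 °C. Receiver fractions quantified by UPLC/MS, triplicates. Papp = dQ/dt […].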
# [5] = Half life in CD-1 mouse liver microsomes; type: ADME, Microsome
# How it was run: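 CD-1 female mouse liver microsomes at 0.6329 mg/mL protein in 0.1 M potassium phosphate pH 7.4 with EDTA. Compound at 1 µM, reaction started with NADPH regenerating system at 37 °C and sampled at 0, 0.5, 1 and 2 h in triplicate. Quenched with cold acetonitrile containing ketoconazole internal standard and analysed by UPLC-MS SIR. ke taken from log-linear regression, t1/2 = ln2/ke.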
# [6] = target: Transcription factor Jun (Homo sapiens) (UniProt P05412); assay: Inhibition of transcriptional activity of AP1 transfected in mouse C3H10T1/2 cells at 20 uM after 24 hrs by luciferase reporter gene assay; type: cell-based; conditions: C3H 10T1/2
# How it was run: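 AP-1 reporter tested in C3H10T1/2 cells under the same conditions as the Gli1/Gli-Luc assay: 24 h compound exposure and dual-luciferase read-out normalized to DMSO.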
# Caco-2 [7] = assay: Apparent permeability from basolateral to apical side of human Caco-2 cells at pH 7.4; type: ADME, cell-based; conditions: caco-2, pH 7.4; how it was run: as §2
# Caco-2 [8] = assay: Efflux ratio of permeability from basolateral to apical side over apical to basolateral side in human Caco-2 cells at pH 7.4; conditions: caco-2, pH 7.4
# [9] = target: T1, Zinc finger protein GLI1 (Homo sapiens); assay: Inhibition of human Gli1-mediated transcriptional activity in human Rh30 cells up to 40 uM after 24 hrs by luciferase reporter gene assay; type: cell-based
# How it was run: (§3)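 Rh30 cells without Gli1 transfection, transfected overnight with GliLuc-BS (500 ng/mL) and pRL-CMV (2.5 ng/mL), then replated in 96-well plates. Compound given in RPMI-1640/10% FBS for 24 h at 37 °C. Firefly luminescence divided by Renilla and normalized to DMSO-treated cells (0% inhibition), triplicates.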
# C3H 10T1/2 [10] = assay: Inhibition of Hh signal-induced alkaline phosphatase activity in mouse C3H10T1/2 cells after 4 days; type: functional, cell-based; conditions: C3H 10T1/2, 96 h
# [11] = Inhibition of HDAC up to 40 uM
# C3H 10T1/2 [12] = assay: Inhibition of Hh signal-induced alkaline phosphatase activity in mouse C3H10T1/2 cells at 10 uM after 4 days; type: functional, cell-based
# [13] = target: T1, Zinc finger protein GLI1 (Homo sapiens); assay: Inhibition of human Gli1-mediated transcriptional activity in human Rh30 cells at 10 to 20 uM after 24 hrs by luciferase reporter gene assay; type: cell-based; how it was run: as §3
# SJRH30 [14] = assay: Inhibition of Ptch1 expression in human Rh30 cells at 10 to 40 uM after 24 hrs by RT-PCR analysis; type: functional, cell-based
# How it was run: (§4)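 Rh30 cells in 6-well plates treated with compound or DMSO for 24 h. Total RNA (250 ng) reverse-transcribed after DNase removal, then SYBR Green real-time PCR with primers at 200 nM. Target mRNA normalized to GAPDH and to the DMSO control by the 2^-ΔΔCt method. Duplicate data.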
# SJRH30 [15] = assay: Inhibition of cyclinD1 expression in human Rh30 cells at 10 to 40 uM after 24 hrs by RT-PCR analysis; type: functional, cell-based; how it was run: as §4
# SJRH30 [16] = assay: Inhibition of Bcl2 expression in human Rh30 cells at 10 to 40 uM after 24 hrs by RT-PCR analysis; type: functional, cell-based; how it was run: as §4
# Chain of Transcription factor Jun (Homo sapiens) (P05412 whole entry): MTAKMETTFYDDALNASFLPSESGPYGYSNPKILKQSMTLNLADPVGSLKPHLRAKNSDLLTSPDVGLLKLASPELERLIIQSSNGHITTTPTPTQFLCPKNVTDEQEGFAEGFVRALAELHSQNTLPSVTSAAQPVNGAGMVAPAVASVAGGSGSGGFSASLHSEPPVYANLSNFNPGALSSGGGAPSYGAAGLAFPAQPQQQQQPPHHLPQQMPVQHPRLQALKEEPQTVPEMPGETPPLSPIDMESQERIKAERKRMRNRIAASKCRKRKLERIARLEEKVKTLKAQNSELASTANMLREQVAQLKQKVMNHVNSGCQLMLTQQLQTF
smiles,measurement,setting,value
CC(CNC(=O)c1cc2ccccc2[nH]1)c1cccc(C(=O)c2ccccc2)c1 (configuration not stated),inhibition,[1],Active
same,Activity,SJRH30 [2],Toxic
same,Activity,BJ,Non-toxic
CC(CNC(=O)c1cccc2[nH]ccc12)c1cccc(C(=O)c2ccccc2)c1 (configuration not stated),inhibition,[1],Active
CNC(=C[N+](=O)[O-])NCCSCc1ccc(CN(C)C)o1 [RANITIDINE],permeability,[3],2%
CC(CNC(=O)c1ccc2[nH]ccc2c1)c1cccc(C(=O)c2ccccc2)c1 (configuration not stated),permeability,[3],47%
same,Papp,[3],521 nm/s
same,inhibition,[1],Active
same,Activity,SJRH30 [2],Toxic
same,Papp,Caco-2 [4],58 nm/s
same,t1/2,[5],0.6 h
same,inhibition,[6],inactive
same,Papp,Caco-2 [7],27 nm/s
same,Activity,BJ,Non-toxic
same,Ratio,Caco-2 [8],0.46
COc1cc(OC)cc(C(=O)Nc2ccc(Cl)c(-c3nc4cc(N(C)C)ccc4[nH]3)c2)c1,inhibition,[9],inactive
same,pIC50,C3H 10T1/2 [10],7.00
CC(C(=O)Nc1ccc2[nH]ccc2c1)c1cccc(C(=O)c2ccccc2)c1 (configuration not stated),Activity,SJRH30 [2],Toxic
same,Activity,BJ,Non-toxic
CCCN(C(=O)C(C)c1cccc(C(=O)c2ccccc2)c1)c1cccc2[nH]ccc12 (configuration not stated),Activity,SJRH30 [2],Toxic
same,Activity,BJ,Non-toxic
NC(=O)N1c2ccccc2C=Cc2ccccc21 [CARBAMAZEPINE],permeability,[3],33%
CC(C(=O)NCCc1ccc(O)cc1)c1cccc(C(=O)c2ccccc2)c1 (configuration not stated),permeability,[3],92%
same,Papp,[3],602 nm/s
same,Activity,SJRH30 [2],Toxic
same,Papp,Caco-2 [4],130 nm/s
same,inhibition,[11],inactive
same,Papp,Caco-2 [7],58 nm/s
same,Activity,BJ,Non-toxic
same,Ratio,Caco-2 [8],0.45
CC(C(=O)Nc1ccc2cc[nH]c2c1)c1cccc(C(=O)c2ccccc2)c1 (configuration not stated),permeability,[3],75%
same,Papp,[3],778 nm/s
same,inhibition,C3H 10T1/2 [12],inactive
same,inhibition,[13],Active
same,Activity,SJRH30 [2],Toxic
same,Papp,Caco-2 [4],122 nm/s
same,t1/2,[5],2.8 h
same,inhibition,[6],inactive
same,Papp,Caco-2 [7],39 nm/s
same,Activity,BJ,Non-toxic
same,Ratio,Caco-2 [8],0.31
CC(CNC(=O)c1c[nH]c2ccccc12)c1cccc(C(=O)c2ccccc2)c1 (configuration not stated),inhibition,[1],Active
same,Activity,SJRH30 [2],Toxic
same,Activity,BJ,Non-toxic
CC(CNC(=O)c1cccc2cc[nH]c12)c1cccc(C(=O)c2ccccc2)c1 (configuration not stated),inhibition,[1],Active
CC(CNC(=O)Cc1ccc2[nH]ccc2c1)c1cccc(C(=O)c2ccccc2)c1 (configuration not stated),inhibition,[1],inactive
CCCN(C(=O)C(C)c1cccc(C(=O)c2ccccc2)c1)c1ccc2[nH]ccc2c1 (configuration not stated),inhibition,C3H 10T1/2 [12],inactive
same,inhibition,[13],Active
same,Activity,SJRH30 [2],Toxic
same,inhibition,[11],inactive
same,t1/2,[5],0.8 h
same,inhibition,[6],inactive
same,Activity,BJ,Non-toxic
CCCN(CCc1ccc(O)cc1)C(=O)C(C)c1cccc(C(=O)c2ccccc2)c1 (configuration not stated),Activity,SJRH30 [2],Toxic
same,inhibition,[11],inactive
same,Activity,BJ,Non-toxic
same,inhibition,[9],inactive
CCCN(C(=O)C(C)c1cccc(C(=O)c2ccccc2)c1)c1ccc2cc[nH]c2c1 (configuration not stated),permeability,[3],80%
same,Papp,[3],714 nm/s
same,inhibition,C3H 10T1/2 [12],inactive
same,inhibition,[13],Active
same,Activity,SJRH30 [2],Toxic
same,inhibition,SJRH30 [14],Active
same,inhibition,[11],inactive
same,t1/2,[5],1.8 h
same,inhibition,[6],inactive
same,inhibition,SJRH30 [15],Active
same,Activity,BJ,Non-toxic
same,inhibition,SJRH30 [16],Active
CC(CNC(=O)c1ccc2cc[nH]c2c1)c1cccc(C(=O)c2ccccc2)c1 (configuration not stated),inhibition,[1],Active
same,Activity,SJRH30 [2],Toxic
same,Activity,BJ,Non-toxic
